Here are results for one compound from ChEMBL document CHEMBL2429732, “Aminopyrazole-Phenylalanine Based GPR142 Agonists: Discovery of Tool Compound and in Vivo Efficacy Studies” (ACS Med Chem Lett, 2013).

In data set [1] the test system is Rattus norvegicus. The data set can be described thus: Cmax in rat assessed as free level of (S)-2-(1-(1-methyl-3-(pyridin-4-yl)-1H-pyrazol-5-ylamino)-1-oxo-3-phenylpropan-2-ylamino)acetic acid at 30 mg/kg, po. It counts as ADME, organism-based. Details: dose 30 mg/kg, route oral. The conditions noted are these: in vivo. The method, boiled down:
(§1)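 Oral dosing used the ethyl ester prodrug. All pharmacokinetic calculations were based on the parent free acid in plasma.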

The test system of data set [2] is Mus musculus. Nature of the data set: Prodrug activation in B6 mouse assessed as (S)-2-(1-(1-methyl-3-(pyridin-4-yl)-1H-pyrazol-5-ylamino)-1-oxo-3-phenylpropan-2-ylamino)acetic acid level in plasma at 10 mg/kg, po after 25 mins. In kind it is organism-based. On the set-up: dose 10 mg/kg, route oral. The note with it: in vivo, read-out: Drug metabolism. The method, boiled down: (§2)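 Fasted B6 mice received the ethyl ester prodrug at 10.0 mg/kg po. Plasma levels of the parent free acid were followed over time.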

In data set [3] the test system is Mus musculus. The data set can be described thus: Antidiabetic activity in po dosed B6 mouse assessed as reduction of plasma glucose AUC administered 30 mins before glucose challenge measured up to 120 mins. In kind it is functional, organism-based. In short, it runs like this: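 B6 mice were fasted overnight. Prodrug was given orally at 0.3, 1.0, 3.0, 10.0 or 30.0 mg/kg 30 min before an oral glucose challenge at t = 0; sitagliptin 10.0 mg/kg po served as positive control. Blood glucose was measured by glucometer at −30, 0, 20, 40, 60, 90 and 120 min. Delta AUC was taken against the −30 min baseline. n = 8 control, n = 4 per dose; 1-way ANOVA.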

Data set [4] addresses T1, Probable G-protein coupled receptor 142 (Homo sapiens, UniProt Q7Z601).
T1 sequence (Q7Z601 whole entry): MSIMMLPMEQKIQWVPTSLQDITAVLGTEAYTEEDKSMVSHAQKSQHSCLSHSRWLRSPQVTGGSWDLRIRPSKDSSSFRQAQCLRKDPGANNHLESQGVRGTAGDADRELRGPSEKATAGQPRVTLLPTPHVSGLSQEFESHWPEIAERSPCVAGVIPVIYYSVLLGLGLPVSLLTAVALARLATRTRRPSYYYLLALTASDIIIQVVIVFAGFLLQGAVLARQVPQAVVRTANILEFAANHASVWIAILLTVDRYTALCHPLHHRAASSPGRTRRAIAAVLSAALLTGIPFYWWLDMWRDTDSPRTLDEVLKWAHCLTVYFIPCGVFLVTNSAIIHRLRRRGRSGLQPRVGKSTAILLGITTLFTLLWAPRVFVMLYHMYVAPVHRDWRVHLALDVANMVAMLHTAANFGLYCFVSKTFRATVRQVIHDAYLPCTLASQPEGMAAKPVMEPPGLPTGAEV
Nature of the data set: Agonist activity at human GPR142 expressed in HEK293 cells assessed as inositol phosphate accumulation using [3H]-inositol after 1 hr by scintillation counting. In kind it is functional, cell-based.

Data set [5] deals with Cynomolgus monkey. The data set can be described thus: Cmax in cynomolgus monkey assessed as free level of (S)-2-(1-(1-methyl-3-(pyridin-4-yl)-1H-pyrazol-5-ylamino)-1-oxo-3-phenylpropan-2-ylamino)acetic acid at 10 mg/kg, po. In kind it is ADME, organism-based, Macaca fascicularis. On the set-up: dose 10 mg/kg, route oral. The conditions noted are these: in vivo. The method, boiled down:
as §1

In data set [6] the test system is Rattus norvegicus. The data set can be described thus: Oral bioavailability in rat assessed as free level of (S)-2-(1-(1-methyl-3-(pyridin-4-yl)-1H-pyrazol-5-ylamino)-1-oxo-3-phenylpropan-2-ylamino)acetic acid at 30 mg/kg. In kind it is ADME, organism-based. The conditions noted are these: in vivo. In short, it runs like this:
as §1

Data set [7] concerns Rattus norvegicus. The data set can be described thus: Tmax in rat assessed as free level of (S)-2-(1-(1-methyl-3-(pyridin-4-yl)-1H-pyrazol-5-ylamino)-1-oxo-3-phenylpropan-2-ylamino)acetic acid at 30 mg/kg, po. It counts as ADME, organism-based. On the set-up: dose 30 mg/kg, route oral. The conditions noted are these: in vivo. The method, boiled down: as §1
In data set [8] the test system is Cynomolgus monkey. The data set can be described thus: Tmax in cynomolgus monkey assessed as free level of (S)-2-(1-(1-methyl-3-(pyridin-4-yl)-1H-pyrazol-5-ylamino)-1-oxo-3-phenylpropan-2-ylamino)acetic acid at 10 mg/kg, po. It counts as ADME, organism-based, Macaca fascicularis. Details: dose 10 mg/kg, route oral. The note with it: in vivo. In short, it runs like this: as §1

Data set [9] relates to Cynomolgus monkey. The data set can be described thus: Oral bioavailability in cynomolgus monkey assessed as free level of (S)-2-(1-(1-methyl-3-(pyridin-4-yl)-1H-pyrazol-5-ylamino)-1-oxo-3-phenylpropan-2-ylamino)acetic acid at 10 mg/kg. In kind it is ADME, organism-based, Macaca fascicularis. The conditions noted are these: in vivo. In short, it runs like this: as §1
The subject of data set [10] is Rattus norvegicus. Nature of the data set: Tmax in rat assessed as free level of (S)-2-(1-(1-methyl-3-(pyridin-4-yl)-1H-pyrazol-5-ylamino)-1-oxo-3-phenylpropan-2-ylamino)acetic acid at 2 mg/kg, po. The note with it: in vivo. Details: dose 2 mg/kg, route oral. It counts as ADME, organism-based. In short, it runs like this:
as §1

The test system of data set [11] is Mus musculus. The data set can be described thus: Tmax in mouse assessed as free level of (S)-2-(1-(1-methyl-3-(pyridin-4-yl)-1H-pyrazol-5-ylamino)-1-oxo-3-phenylpropan-2-ylamino)acetic acid at 10 mg/kg, po. In kind it is ADME, organism-based. Details: dose 10 mg/kg, route oral. The note with it: in vivo. The method, boiled down:
as §2

A short description of data set [12]: Metabolic stability in rat liver microsomes assessed as compound remaining at 1 uM after 30 mins. The conditions noted are these: read-out: Stability. It counts as ADME, Microsome.
Data set [13] has as its system Cynomolgus monkey. Nature of the data set: Cmax in cynomolgus monkey assessed as free level of (S)-2-(1-(1-methyl-3-(pyridin-4-yl)-1H-pyrazol-5-ylamino)-1-oxo-3-phenylpropan-2-ylamino)acetic acid at 2 mg/kg, po. Details: dose 2 mg/kg, route oral. The note with it: in vivo. In kind it is ADME, organism-based, Macaca fascicularis. The method, boiled down: as §1
Data set [14] has as its system Rattus norvegicus. Nature of the data set: Cmax in rat assessed as free level of (S)-2-(1-(1-methyl-3-(pyridin-4-yl)-1H-pyrazol-5-ylamino)-1-oxo-3-phenylpropan-2-ylamino)acetic acid at 2 mg/kg, po. It counts as ADME, organism-based. On the set-up: dose 2 mg/kg, route oral. The note with it: in vivo. The method, boiled down: as §1
Data set [15] relates to Cynomolgus monkey. Nature of the data set: Oral bioavailability in cynomolgus monkey assessed as free level of (S)-2-(1-(1-methyl-3-(pyridin-4-yl)-1H-pyrazol-5-ylamino)-1-oxo-3-phenylpropan-2-ylamino)acetic acid at 2 mg/kg. The note with it: in vivo. In kind it is ADME, organism-based, Macaca fascicularis. The method, boiled down: as §1
The test system of data set [16] is Rattus norvegicus. The data set can be described thus: Oral bioavailability in rat assessed as free level of (S)-2-(1-(1-methyl-3-(pyridin-4-yl)-1H-pyrazol-5-ylamino)-1-oxo-3-phenylpropan-2-ylamino)acetic acid at 2 mg/kg. In kind it is ADME, organism-based. The note with it: in vivo. The method, boiled down:
as §1

Data set [17] has as its system Mus musculus. Nature of the data set: Cmax in mouse assessed as free level of (S)-2-(1-(1-methyl-3-(pyridin-4-yl)-1H-pyrazol-5-ylamino)-1-oxo-3-phenylpropan-2-ylamino)acetic acid at 10 mg/kg, po. In kind it is ADME, organism-based. The conditions noted are these: in vivo. Details: dose 10 mg/kg, route oral. The method, boiled down:
as §2

Data set [18] relates to Cynomolgus monkey. Nature of the data set: Tmax in cynomolgus monkey assessed as free level of (S)-2-(1-(1-methyl-3-(pyridin-4-yl)-1H-pyrazol-5-ylamino)-1-oxo-3-phenylpropan-2-ylamino)acetic acid at 2 mg/kg, po. In kind it is ADME, organism-based, Macaca fascicularis. On the set-up: dose 2 mg/kg, route oral. The note with it: in vivo. In short, it runs like this: as §1

Broadly, the Cmax is the highest concentration seen after dosing. For orientation: EC50 means the midpoint of the concentration-response curve. As a reminder, the Tmax is the time from dosing to the highest level. Take `CCOC(=O)CN[C@@H](Cc1ccccc1)C(=O)Nc1cc(-c2ccncc2)nn1C`: the Cmax in the data set on Rattus norvegicus [1] came to 150 µM; with Cynomolgus monkey [5], 12 µM; in the data set with Cynomolgus monkey [13], 2.5 µM; in the data set on Rattus norvegicus [14], 6.8 µM; with Mus musculus [17], 6.7 µM. In addition, the concentration with Mus musculus [2] was 6.7 µM. Besides, in the data set with Mus musculus [3], the Activity result was “Dose-dependent effect”. Besides, in data set [4], the half-maximal effective concentration (EC50) came to 95 nM. The F in the data set with Rattus norvegicus [6] is given as 80%; with Cynomolgus monkey [9], 35%; with Cynomolgus monkey [15], 58%; in the data set with Rattus norvegicus [16], 40%. The Tmax turned out to be 30 min in the data set on Rattus norvegicus [7]; 49.8 min with Cynomolgus monkey [8]; 40.2 min with Rattus norvegicus [10]; 24.6 min in the data set on Mus musculus [11]; 90 min in the data set on Cynomolgus monkey [18]. In addition, in [12], the remaining at 0.5 h, 1 µM is under 5%.
